The assay concerns the target Platelet-activating factor acetylhydrolase (Homo sapiens) (UniProt Q13093). Description: pPAFAH inhibitor binding mode by mass spectrometry – biochemical, LC-MS/MS, mechanism study, late-stage follow-up (AID 588788). Particulars: purified recombinant pPAFAH, LC-MS/MS active-site labeling. Summed up:
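System – recombinant human pPAFAH hydrophobic-patch triple mutant · Input – pPAFAH at 40 µM before compound addition · Schedule – compound exposure 60 min, 37 °C · Dosing – one dose, 100 µM final · Medium – DPBS buffer · Evaluation – catalytic serine covalent adduct presence · Controls – DMSO-only enzyme sample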

Activity calls are given as the source filed them.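 Rule for the calls: active = compound seen by mass spectrometry to covalently label the enzyme's active site serine; inactive = no covalent labeling seen.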

Sequence of Platelet-activating factor acetylhydrolase (Homo sapiens) (Q13093 42-441 I120A/L123A/L124A limits assumed): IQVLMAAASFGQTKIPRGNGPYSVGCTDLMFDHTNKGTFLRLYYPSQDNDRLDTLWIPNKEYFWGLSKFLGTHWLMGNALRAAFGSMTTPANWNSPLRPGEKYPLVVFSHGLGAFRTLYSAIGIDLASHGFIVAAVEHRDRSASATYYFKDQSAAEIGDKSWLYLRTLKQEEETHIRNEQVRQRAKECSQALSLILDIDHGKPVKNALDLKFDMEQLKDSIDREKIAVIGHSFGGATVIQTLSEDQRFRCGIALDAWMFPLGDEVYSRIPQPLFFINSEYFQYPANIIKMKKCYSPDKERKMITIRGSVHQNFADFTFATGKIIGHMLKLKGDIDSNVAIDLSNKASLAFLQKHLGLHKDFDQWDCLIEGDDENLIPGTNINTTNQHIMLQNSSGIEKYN

For `Cc1cc(N2CCN(C(=O)Oc3ccc(-c4ccccc4)cn3)CC2)c2ccccc2n1`, the outcome is “active; covalent”.

For the origin of these results see PubChem BioAssay AID588788 (The Scripps Research Institute Molecular Screening Center, 2011).
